The source made the active and inactive calls. The calls are words filed in the database; no cut-off is given here.
What was measured:
Rattus norvegicus [1] = assay: Antiallergic activity in egg albumin-sensitized Sprague-Dawley rat assessed as inhibition of passive cutaneous anaphylaxis at 25 to 50 mg/kg, po administered 15 mins prior to egg albumin and Evans blue dye challenge; format: functional, organism-based
In short: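 Rats were passively sensitized by intradermal mid-dorsal injection of antibody. The antibody came from rats sensitized to egg albumin with Bordetella pertussis adjuvant, and sensitivity developed over 24 h. Compound was given orally before iv egg albumin plus Evans blue. Blue weal size and intensity were compared with untreated rats to give percent inhibition.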

Rattus norvegicus [2] = assay: Antiallergic activity in egg albumin-sensitized Sprague-Dawley rat assessed as inhibition of passive cutaneous anaphylaxis compound administered ip 5 mins prior to egg albumin and Evans blue dye challenge; format: functional; settings: for minimal effective dose: read-out: MED; for ED50: read-out: ID50 (the source's name)
In short: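 Antibody from egg albumin/B. pertussis-sensitized rats was injected intradermally in the mid-dorsal region, then 24 h allowed. Drug was given ip, then iv egg albumin plus Evans blue. Weal size and intensity were scored against untreated controls. Initial doses were 50 or 25 mg/kg, then 10, 5, 2.5 and 1.25 mg/kg, with n = 6 per group. MED was the lowest significant ip dose (p ≤ 0.05, Student's t). ID50 was reported with 95% confidence limits.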

Rattus norvegicus [3] = assay: Antiallergic activity in egg albumin-sensitized Sprague-Dawley rat assessed as inhibition of passive cutaneous anaphylaxis compound administered prior to egg albumin and Evans blue dye challenge; settings: read-out: MED

| Compound | inhibition (Rattus norvegicus [1]) | minimal effective dose (Rattus norvegicus [2]) [mg/kg] | ED50 (Rattus norvegicus [2]) [mg/kg] | minimal effective dose (Rattus norvegicus [3]) [mg/kg] |
| --- | --- | --- | --- | --- |
| COC(=O)c1cc(=O)c2cccc(S(=O)(=O)c3ccccc3)c2[nH]1 | inactive | – | – | – |
| O=C(O)c1cc(=O)c2cc(Sc3ccccc3)ccc2[nH]1 | inactive | > 50 | – | – |
| COC(=O)c1cc(=O)c2cccc(Sc3ccccc3)c2[nH]1 | inactive | – | – | – |
| CC(=O)c1cccc2c(=O)cc(C(=O)O)[nH]c12 | inactive | 25 | – | – |
| COC(=O)c1cc(=O)c2cccc(C(=O)c3ccc(C)cc3)c2[nH]1 | inactive | – | – | – |
| O=C(O)c1cc(=O)c2ccc(Sc3ccccc3)cc2[nH]1 | inactive | > 25 | – | – |
| COC(=O)c1cc(=O)c2cc([S+]([O-])c3ccccc3)ccc2[nH]1 (stereo not given) | inactive | – | – | – |
| COC(=O)c1cc(=O)c2ccc3c(c2[nH]1)C(=O)c1ccccc1-3 | inactive | – | – | – |
| O=C(O)c1cc(=O)c2cccc(S(=O)(=O)c3ccccc3)c2[nH]1 | inactive | 10 | – | – |
| COC(=O)c1cc(=O)c2cc(Cl)cc(C(=O)c3ccccc3)c2[nH]1 | inactive | – | – | – |
| O=C(O)c1cc(=O)c2ccc3c(c2[nH]1)C(=O)c1ccccc1-3 | inactive | – | 2.8 | – |
| COC(=O)c1cc(=O)c2cc(S(=O)(=O)c3ccccc3)ccc2[nH]1 | inactive | – | – | – |
| O=C(O)c1cc(=O)c2cccc(C(=O)c3ccccc3)c2[nH]1 | inactive | 25 | – | – |
| COC(=O)c1cc(=O)c2ccc(S(=O)(=O)c3ccccc3)cc2[nH]1 | inactive | – | – | – |
| O=C(O)c1cc(=O)c2ccccc2[nH]1 [TRANSTORINE] | inactive | 50 | – | – |
| O=C(O)c1cc(=O)c2cc([S+]([O-])c3ccccc3)ccc2[nH]1 (stereo not given) | inactive | 25 | – | – |
| COC(=O)c1cc(=O)c2cc(C(C)=O)ccc2[nH]1 | inactive | – | – | – |
| CC(=O)c1ccc2c(O)cc(C(=O)O)nc2c1 | inactive | 10 | – | – |

| Compound | inhibition (Rattus norvegicus [1]) | minimal effective dose (Rattus norvegicus [2]) [mg/kg] | ED50 (Rattus norvegicus [2]) [mg/kg] | minimal effective dose (Rattus norvegicus [3]) [mg/kg] |
| --- | --- | --- | --- | --- |
| COC(=O)c1cc(=O)c2ccc(C(C)=O)cc2[nH]1 | inactive | – | – | – |
| O=C(O)c1cc(=O)c2cccc(Sc3ccccc3)c2[nH]1 | inactive | 25 | – | – |
| COC(=O)c1cc(=O)c2cccc(C(C)=O)c2[nH]1 | – | – | – | 25 |
| O=C(c1ccccc1)c1ccc2[nH]c(C(=O)[O-])cc(=O)c2c1.[Na+] | inactive | 10 | – | – |
| O=C(O)c1cc(=O)c2cc(Cl)cc(C(=O)c3ccccc3)c2[nH]1 | inactive | 50 | – | – |
| O=C(c1ccccc1)c1ccc2c(=O)cc(C(=O)O)[nH]c2c1 | inactive | 25 | – | – |
| O=C(O)c1cc(=O)c2cc(S(=O)(=O)c3ccccc3)ccc2[nH]1 | inactive | > 25 | – | – |
| O=C(O)c1cc(=O)c2ccc3c(c2[nH]1)-c1ccccc1C3=O | inactive | > 25 | – | – |
| CC(=O)c1ccc2[nH]c(C(=O)O)cc(=O)c2c1 | inactive | 25 | – | – |
| COC(=O)c1cc(=O)c2cc(Sc3ccccc3)ccc2[nH]1 | inactive | – | – | – |
| COC(=O)c1cc(=O)c2cc(C(=O)c3ccccc3)ccc2[nH]1 | inactive | – | – | – |
| O=C([O-])c1cc(=O)c2c(OCC(O)COc3cccc4oc(C(=O)[O-])cc(=O)c34)cccc2o1.[Na+].[Na+] [CROMOLYN SODIUM] | inactive | – | 2.6 | – |
| COC(=O)c1cc(=O)c2ccc(C(=O)c3ccccc3)cc2[nH]1 | inactive | – | – | – |
| COC(=O)c1cc(=O)c2ccc(Sc3ccccc3)cc2[nH]1 | inactive | – | – | – |
| COC(=O)c1cc(=O)c2cccc(C(=O)c3ccccc3)c2[nH]1 | inactive | – | – | – |
| O=C(O)c1cc(=O)c2ccc(S(=O)(=O)c3ccccc3)cc2[nH]1 | inactive | > 25 | – | – |
| Cc1ccc(C(=O)c2cccc3c(=O)cc(C(=O)O)[nH]c23)cc1 | inactive | 25 | – | – |
| COC(=O)c1cc(=O)c2ccc3c(c2[nH]1)-c1ccccc1C3=O | inactive | – | – | – |

Source: ChEMBL document CHEMBL3244192, “Antiallergic activity of tetracyclic derivatives of quinoline-2-carboxylic acids. 1” (1978)
